ChEMBL document CHEMBL1126566, “Studies on analogues of classical antifolates bearing the naphthoyl group in place of benzoyl in the side chain” (J Med Chem, 1993)

Assays:
CCRF S-180 = assay: Tested for the ability to inhibit growth in vitro against S180; format: functional, cell-based; conditions: Mus musculus
HL-60 = assay: Tested for the ability to inhibit growth in vitro against HL60; format: functional, cell-based; conditions: Homo sapiens
L1210 [1] = assay: Tested for the ability to inhibit growth in vitro against L1210; format: functional, cell-based; conditions: Mus musculus
L1210 [2] = assay: Tested for transport into L1210 cells measured as cell influx; format: functional, cell-based, Mus musculus
Dihydrofolate reductase [3] = target: T1, Dihydrofolate reductase (Mus musculus, UniProt P00375); assay: Inhibitory activity of Dihydrofolate reductase in L1210 cells; format: cell-based
T1 sequence (P00375 whole entry): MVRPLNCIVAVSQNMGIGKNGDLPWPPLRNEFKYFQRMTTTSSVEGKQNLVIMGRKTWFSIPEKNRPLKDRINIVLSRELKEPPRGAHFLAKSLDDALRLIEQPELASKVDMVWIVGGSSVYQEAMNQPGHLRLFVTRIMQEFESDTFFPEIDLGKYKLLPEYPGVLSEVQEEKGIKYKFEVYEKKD

Dihydrofolate reductase [4] = target: T2, Dihydrofolate reductase (Pneumocystis carinii, UniProt P16184); assay: Tested for inhibition against Dihydrofolate reductase from Pneumocystis carinii
T2 sequence (P16184 whole entry): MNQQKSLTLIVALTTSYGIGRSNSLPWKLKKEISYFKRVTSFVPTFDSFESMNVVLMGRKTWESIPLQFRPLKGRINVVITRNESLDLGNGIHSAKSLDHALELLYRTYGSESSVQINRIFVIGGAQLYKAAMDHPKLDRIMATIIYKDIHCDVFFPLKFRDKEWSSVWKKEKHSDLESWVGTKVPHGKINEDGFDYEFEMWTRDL

CCRF-CEM = assay: (§1) Percent inhibition of Folyl-polyglutamate synthase from CCRF-CEM cells; format: cell-based; design: concentration or dose not given beside the values; conditions: Homo sapiens, dose or concentration not given here
Outline: (§2)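 FPGS was partially purified from CCRF-CEM cells by (NH₄)₂SO₄ fractionation and gel sieving, with no detectable γ-glutamyl hydrolase. Product was separated on DEAE-cellulose. Percent inhibition is reported.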

[5] = Activity relative to saturating aminopterine at 100 uM against CCRF-CEM Folyl-polyglutamate synthetase; format: ADME; conditions: human
Outline: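 FPGS from CCRF-CEM cells: freeze-thawed lysates fractionated by (NH₄)₂SO₄ (0–40% saturation pellet) and gel sieving, stored at –90 °C in 20% glycerol, free of detectable γ-glutamyl hydrolase. Product was separated on DEAE-cellulose minicolumns. Run in duplicate or triplicate, and each experiment was repeated at least once.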

[6] = target: T3, Folylpolyglutamate synthase, mitochondrial (Mus musculus) (UniProt P48760); assay: Specific activity of L1210 Folyl-polyglutamate synthase
T3 sequence (whole entry): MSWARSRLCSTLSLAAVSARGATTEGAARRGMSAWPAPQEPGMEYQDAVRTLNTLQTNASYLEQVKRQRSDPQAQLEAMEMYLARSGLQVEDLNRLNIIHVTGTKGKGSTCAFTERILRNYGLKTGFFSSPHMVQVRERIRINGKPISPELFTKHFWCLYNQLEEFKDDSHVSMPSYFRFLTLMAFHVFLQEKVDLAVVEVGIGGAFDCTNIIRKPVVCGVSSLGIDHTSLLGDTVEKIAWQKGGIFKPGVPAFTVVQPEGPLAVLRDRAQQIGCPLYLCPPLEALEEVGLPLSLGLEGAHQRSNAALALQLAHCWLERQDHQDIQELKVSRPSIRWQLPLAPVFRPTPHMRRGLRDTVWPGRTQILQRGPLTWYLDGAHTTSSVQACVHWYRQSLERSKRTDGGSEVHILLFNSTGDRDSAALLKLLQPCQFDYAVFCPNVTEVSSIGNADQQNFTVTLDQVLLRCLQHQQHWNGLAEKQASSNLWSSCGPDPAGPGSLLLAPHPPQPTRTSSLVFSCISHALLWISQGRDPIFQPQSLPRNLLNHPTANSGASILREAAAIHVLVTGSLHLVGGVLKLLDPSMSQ
Outline: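 FPGS from L1210 cells was assayed by [³H]glutamate ligation, like the human enzyme assay. Each folate substrate was at 100 μM, and only specific activity was measured.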

Mus musculus [7] = assay: Antitumor activity against E0771 mammary adenocarcinoma in mice at 6 mg/kg(5 days) was determined and tumor volume at day 10 was reported; format: functional
Outline: (§3)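 Mice bearing implanted E0771 mammary adenocarcinoma, five per test group. Dosing was daily for 5 days, starting on day 3 after implantation. Tumor volume (mm³) was calculated as 4/3πr³ and is also expressed as treated/control (%).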

Mus musculus [8] = assay: Antitumor activity against E0771 mammary adenocarcinoma in mice at 6 mg/kg(5 days) was determined and […] at day 14 was reported; toxic indicates 4 toxic deaths; format: organism-based; design: dose 6 mg/kg; conditions: in vivo, 120 h
Outline: (§4)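 E0771 mammary adenocarcinoma implanted in mice, five mice per group. Treatment was given daily for 5 days, starting day 3 after implantation. Tumor volume was calculated as 4/3πr³ and averaged on days 7, 10 and 14. T/C (%) is the treated/control tumor volume. Toxic deaths were recorded.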

Mus musculus [9] = assay: Antitumor activity against E0771 mammary adenocarcinoma in mice at 6 mg/kg(5 days) was determined and […] at day 7 was reported; format: functional; outline: as §4
Mus musculus [10] = assay: Antitumor activity against E0771 mammary adenocarcinoma in mice at 3 mg/kg(5 days) was determined and tumor volume at day 14 was reported; format: functional; outline: as §3
Mus musculus [11] = assay: Antitumor activity against E0771 mammary adenocarcinoma in mice at 6 mg/kg(5 days) was determined and tumor volume at day 14 was reported; toxic indicates 4 toxic deaths; format: organism-based; design: dose 6 mg/kg; conditions: in vivo, 120 h; outline: as §4
[12] = as §1; format: cell-based, Homo sapiens; outline: as §2
Mus musculus [13] = assay: Antitumor activity against E0771 mammary adenocarcinoma in mice at 3 mg/kg(5 days) was determined and […] at day 10 was reported; format: functional; outline: as §4
Mus musculus [14] = assay: Antitumor activity against E0771 mammary adenocarcinoma in mice at 6 mg/kg(5 days) was determined and tumor volume at day 7 was reported; format: functional; outline: as §3
Mus musculus [15] = assay: Antitumor activity against E0771 mammary adenocarcinoma in mice at 3 mg/kg(5 days) was determined and […] at day 14 was reported; format: functional; outline: as §4
Mus musculus [16] = assay: Antitumor activity against E0771 mammary adenocarcinoma in mice at 6 mg/kg(5 days) was determined and […] at day 10 was reported; format: functional; outline: as §4
Mus musculus [17] = assay: Antitumor activity against E0771 mammary adenocarcinoma in mice at 3 mg/kg(5 days) was determined and tumor volume at day 10 was reported; format: functional; outline: as §3
Mus musculus [18] = assay: Antitumor activity against E0771 mammary adenocarcinoma in mice at 3 mg/kg(5 days) was determined and tumor volume at day 7 was reported; format: functional; outline: as §3
Mus musculus [19] = assay: Antitumor activity against E0771 mammary adenocarcinoma in mice at 3 mg/kg(5 days) was determined and […] at day 7 was reported; format: functional; outline: as §4

Nc1nc(N)c2cc(CNc3ccc(C(=O)NC(CCC(=O)O)C(=O)O)c4ccccc34)cnc2n1 (stereo not given)
IC50 (CCRF S-180): 3.9 nM | IC50 (HL-60): 1.4 nM | IC50 (L1210 [1]): 4.2 nM | Ki (L1210 [2]): 1520 nM | Ki (Dihydrofolate reductase [3]): 0.00365 nM | IC50 (Dihydrofolate reductase [4]): 0.00053 nM | inhibition (CCRF-CEM): 21% | Relative Vmax [5]: 0.01

Nc1nc(N)c2nc(CNc3ccc(C(=O)NC(CCC(=O)O)C(=O)O)c4ccccc34)cnc2n1 (stereo not given)
IC50 (CCRF S-180): 5.9 nM | Specific activity (pM hr-1 (mg of protein)-1) [6]: 0.41 | IC50 (HL-60): 4.6 nM | IC50 (L1210 [1]): 6 nM | Ki (L1210 [2]): 920 nM | Ki (Dihydrofolate reductase [3]): 0.00455 nM | inhibition (CCRF-CEM): 12% | Relative Vmax [5]: 0.03

Cc1c(CNc2ccc(C(=O)NC(CCC(=O)O)C(=O)O)c3ccccc23)cnc2nc(N)nc(N)c12 (stereo not given)
Tumor volume (Mus musculus [7]): 42 mm**3 | IC50 (CCRF S-180): 3.8 nM | T/C (Mus musculus [8]): Toxic | T/C (Mus musculus [9]): 39% | IC50 (HL-60): 0.74 nM | IC50 (L1210 [1]): 3.9 nM | Tumor volume (Mus musculus [10]): 1048 mm**3 | Tumor volume (Mus musculus [11]): Toxic | IC50 [12]: 69000 nM | Ki (L1210 [2]): 1310 nM | Ki (Dihydrofolate reductase [3]): 0.00508 nM | T/C (Mus musculus [13]): 68% | Tumor volume (Mus musculus [14]): 87 mm**3 | T/C (Mus musculus [15]): 60% | T/C (Mus musculus [16]): 7% | Tumor volume (Mus musculus [17]): 421 mm**3 | Tumor volume (Mus musculus [18]): 113 mm**3 | Relative Vmax [5]: 0.02 | T/C (Mus musculus [19]): 51%

Nc1nc(N)c2cc(CNc3ccc(C(=O)NC(CCC(=O)O)C(=O)O)c4ccccc34)ccc2n1 (stereo not given)
IC50 (CCRF S-180): 3.9 nM | IC50 (HL-60): 0.65 nM | IC50 (L1210 [1]): 6.1 nM | Ki (L1210 [2]): 900 nM | Ki (Dihydrofolate reductase [3]): 0.0052 nM
